# Key:
# [1] = system: OCI-AML-3; assay: cells; conditions: Homo sapiens, OCI-AML-3, 48 h
# [2] = molecular target: Interleukin-1 receptor-associated kinase 3 (Homo sapiens) (UniProt Q9Y616); assay: Inhibition of biotinylated ligand binding to wild-type human partial length IRAK3 (V147 to E596 residues) expressed in bacterial expression system at 50 nM measured after 1 hr by kinomescan assay relative to control
# Summary of the method: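 Kinase-tagged T7 phage was grown in an E. coli BL21-derived host at 32 °C until lysis, and the lysate was clarified. Kinase was bound to streptavidin beads carrying a biotinylated ligand, with test compound at 50 nM (final DMSO), in binding buffer for 1 h at rt. Bound kinase was eluted and quantified by qPCR. Result is POC relative to the DMSO (100%) and control-compound (0%) references.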
# Chain of Interleukin-1 receptor-associated kinase 3 (Homo sapiens) (Q9Y616 whole entry, the tested form may be a part): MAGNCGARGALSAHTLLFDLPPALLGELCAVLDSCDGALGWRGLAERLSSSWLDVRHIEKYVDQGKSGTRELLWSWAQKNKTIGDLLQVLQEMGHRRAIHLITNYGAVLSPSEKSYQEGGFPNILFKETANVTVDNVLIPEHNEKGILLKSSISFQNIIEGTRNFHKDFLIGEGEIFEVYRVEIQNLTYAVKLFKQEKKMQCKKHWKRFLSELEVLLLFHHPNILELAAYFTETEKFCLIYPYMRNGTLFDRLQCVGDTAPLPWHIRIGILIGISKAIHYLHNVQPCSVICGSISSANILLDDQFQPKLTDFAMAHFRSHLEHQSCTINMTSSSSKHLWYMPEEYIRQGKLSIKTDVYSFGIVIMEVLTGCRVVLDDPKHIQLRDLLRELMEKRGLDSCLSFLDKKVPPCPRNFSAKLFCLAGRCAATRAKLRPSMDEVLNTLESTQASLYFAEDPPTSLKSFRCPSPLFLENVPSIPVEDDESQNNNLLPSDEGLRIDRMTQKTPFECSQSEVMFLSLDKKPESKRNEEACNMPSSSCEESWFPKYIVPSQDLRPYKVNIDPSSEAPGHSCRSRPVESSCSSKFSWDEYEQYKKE
smiles,measurement,setting,value
CN(C)[C@@H]1CC[C@@]2(C)[C@@H](CC[C@@H]3[C@@H]2CC[C@]2(C)C(c4cccc5cnccc45)=CC[C@@H]32)C1,EC50,[1],4.8 µM
same,inhibition,[2],> 80%

# Reference: ChEMBL document CHEMBL4619723, “New CDK8 inhibitors as potential anti-leukemic agents - Design, synthesis and biological evaluation” (Bioorg Med Chem, 2020)
